pIC50: −log10 of the molar value. ≈ marks a conversion by molar mass, not a printed value.
What was measured:
HCT-116 = assay: Antiproliferative activity against human HCT116 cells after 72 hrs; format: functional
[1] = Log D at pH 7 by HPLC; format: physicochemical; conditions: buffer
[2] = Aqueous solubility at pH 7 by HPLC; format: physicochemical; conditions: buffer
How it was run: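 A 200 µM sample in PBS-buffered water at pH 7 was agitated 24 h at room temperature and then filtered. A 100 µM reference was fully dissolved in MeOH:MeCN:DMSO (8:1:1). Both were run by the same high-throughput HPLC method, and the peak areas were compared to give the dissolved concentration. The assay caps at 200 µM.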

[3] = target: Histone deacetylase 3 (Homo sapiens) (UniProt O15379); assay: Inhibition of HDAC3
Histone deacetylase 3 (Homo sapiens), sequence (O15379 whole entry): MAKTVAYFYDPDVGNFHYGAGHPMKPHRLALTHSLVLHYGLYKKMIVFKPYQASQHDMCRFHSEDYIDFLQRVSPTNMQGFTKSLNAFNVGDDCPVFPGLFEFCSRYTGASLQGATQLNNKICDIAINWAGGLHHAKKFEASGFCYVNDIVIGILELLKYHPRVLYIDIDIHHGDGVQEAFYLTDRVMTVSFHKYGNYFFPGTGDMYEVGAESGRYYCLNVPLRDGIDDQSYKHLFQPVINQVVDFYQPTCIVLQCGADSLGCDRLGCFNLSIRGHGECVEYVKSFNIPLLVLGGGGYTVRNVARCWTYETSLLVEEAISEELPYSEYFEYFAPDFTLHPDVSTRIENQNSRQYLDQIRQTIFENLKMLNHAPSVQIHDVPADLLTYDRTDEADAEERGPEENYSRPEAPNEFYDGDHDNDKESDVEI

[4] = target: Histone deacetylase 4 (Homo sapiens) (UniProt P56524); assay: Inhibition of HDAC4
Histone deacetylase 4 (Homo sapiens), sequence (P56524 whole entry): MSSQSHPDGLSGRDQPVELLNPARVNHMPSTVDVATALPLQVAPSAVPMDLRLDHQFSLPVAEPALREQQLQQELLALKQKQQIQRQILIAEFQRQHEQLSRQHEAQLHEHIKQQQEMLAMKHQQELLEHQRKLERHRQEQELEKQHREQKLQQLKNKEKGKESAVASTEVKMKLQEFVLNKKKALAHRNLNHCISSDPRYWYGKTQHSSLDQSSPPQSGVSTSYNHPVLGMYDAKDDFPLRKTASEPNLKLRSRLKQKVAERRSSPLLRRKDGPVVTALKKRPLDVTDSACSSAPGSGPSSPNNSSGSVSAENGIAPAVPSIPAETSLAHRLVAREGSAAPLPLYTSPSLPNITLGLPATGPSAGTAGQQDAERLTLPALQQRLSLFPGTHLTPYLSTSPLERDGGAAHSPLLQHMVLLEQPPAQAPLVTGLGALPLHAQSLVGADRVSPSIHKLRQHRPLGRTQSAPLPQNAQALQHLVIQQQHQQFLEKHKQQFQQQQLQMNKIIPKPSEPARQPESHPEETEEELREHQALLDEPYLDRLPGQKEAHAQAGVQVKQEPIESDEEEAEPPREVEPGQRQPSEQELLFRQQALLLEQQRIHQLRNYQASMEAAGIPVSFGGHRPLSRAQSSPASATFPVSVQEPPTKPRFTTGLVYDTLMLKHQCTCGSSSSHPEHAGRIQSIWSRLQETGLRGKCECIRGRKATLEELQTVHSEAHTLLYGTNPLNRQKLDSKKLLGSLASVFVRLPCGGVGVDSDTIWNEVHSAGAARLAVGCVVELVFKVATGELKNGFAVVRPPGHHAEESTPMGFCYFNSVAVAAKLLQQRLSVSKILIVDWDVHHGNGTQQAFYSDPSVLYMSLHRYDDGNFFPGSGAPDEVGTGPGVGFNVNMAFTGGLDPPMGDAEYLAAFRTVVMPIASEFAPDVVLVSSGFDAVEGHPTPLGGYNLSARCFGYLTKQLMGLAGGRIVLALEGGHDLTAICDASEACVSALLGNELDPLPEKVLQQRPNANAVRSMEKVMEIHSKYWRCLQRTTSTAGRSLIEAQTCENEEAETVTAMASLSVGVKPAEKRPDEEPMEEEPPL

[5] = target: Histone deacetylase 5 (Homo sapiens) (UniProt Q9UQL6); assay: Inhibition of HDAC5
Histone deacetylase 5 (Homo sapiens), sequence (Q9UQL6 whole entry): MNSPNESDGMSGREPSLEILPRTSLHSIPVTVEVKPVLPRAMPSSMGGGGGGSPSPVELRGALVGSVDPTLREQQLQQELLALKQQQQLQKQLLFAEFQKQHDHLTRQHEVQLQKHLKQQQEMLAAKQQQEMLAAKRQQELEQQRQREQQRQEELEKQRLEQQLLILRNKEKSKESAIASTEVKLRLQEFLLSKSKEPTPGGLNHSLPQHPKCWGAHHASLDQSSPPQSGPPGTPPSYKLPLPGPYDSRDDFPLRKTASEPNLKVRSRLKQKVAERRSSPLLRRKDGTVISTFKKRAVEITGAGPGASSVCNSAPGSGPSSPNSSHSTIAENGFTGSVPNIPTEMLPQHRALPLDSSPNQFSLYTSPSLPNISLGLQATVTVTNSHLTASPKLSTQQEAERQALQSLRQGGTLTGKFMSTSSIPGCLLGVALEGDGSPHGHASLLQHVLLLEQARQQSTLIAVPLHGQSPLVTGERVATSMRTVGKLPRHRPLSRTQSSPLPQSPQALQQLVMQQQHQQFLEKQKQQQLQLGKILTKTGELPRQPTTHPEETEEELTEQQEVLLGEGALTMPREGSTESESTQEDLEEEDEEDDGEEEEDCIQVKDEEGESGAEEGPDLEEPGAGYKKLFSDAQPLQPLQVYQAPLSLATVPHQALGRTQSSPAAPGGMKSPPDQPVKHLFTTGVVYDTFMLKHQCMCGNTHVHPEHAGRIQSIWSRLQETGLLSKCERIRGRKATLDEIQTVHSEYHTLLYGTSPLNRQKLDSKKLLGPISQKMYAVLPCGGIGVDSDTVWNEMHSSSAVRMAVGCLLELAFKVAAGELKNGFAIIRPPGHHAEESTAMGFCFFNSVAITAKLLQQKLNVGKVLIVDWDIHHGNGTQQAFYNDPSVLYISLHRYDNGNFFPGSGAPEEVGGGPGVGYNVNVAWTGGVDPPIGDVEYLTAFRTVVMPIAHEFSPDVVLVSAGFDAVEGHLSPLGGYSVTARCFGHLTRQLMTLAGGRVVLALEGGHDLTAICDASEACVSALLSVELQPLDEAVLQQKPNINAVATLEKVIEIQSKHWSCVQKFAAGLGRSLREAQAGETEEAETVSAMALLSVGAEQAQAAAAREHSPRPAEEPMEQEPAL

[6] = target: T1, Protein deacetylase HDAC6 (Homo sapiens) (UniProt Q9UBN7); assay: Inhibition of HDAC6
T1 sequence (whole entry): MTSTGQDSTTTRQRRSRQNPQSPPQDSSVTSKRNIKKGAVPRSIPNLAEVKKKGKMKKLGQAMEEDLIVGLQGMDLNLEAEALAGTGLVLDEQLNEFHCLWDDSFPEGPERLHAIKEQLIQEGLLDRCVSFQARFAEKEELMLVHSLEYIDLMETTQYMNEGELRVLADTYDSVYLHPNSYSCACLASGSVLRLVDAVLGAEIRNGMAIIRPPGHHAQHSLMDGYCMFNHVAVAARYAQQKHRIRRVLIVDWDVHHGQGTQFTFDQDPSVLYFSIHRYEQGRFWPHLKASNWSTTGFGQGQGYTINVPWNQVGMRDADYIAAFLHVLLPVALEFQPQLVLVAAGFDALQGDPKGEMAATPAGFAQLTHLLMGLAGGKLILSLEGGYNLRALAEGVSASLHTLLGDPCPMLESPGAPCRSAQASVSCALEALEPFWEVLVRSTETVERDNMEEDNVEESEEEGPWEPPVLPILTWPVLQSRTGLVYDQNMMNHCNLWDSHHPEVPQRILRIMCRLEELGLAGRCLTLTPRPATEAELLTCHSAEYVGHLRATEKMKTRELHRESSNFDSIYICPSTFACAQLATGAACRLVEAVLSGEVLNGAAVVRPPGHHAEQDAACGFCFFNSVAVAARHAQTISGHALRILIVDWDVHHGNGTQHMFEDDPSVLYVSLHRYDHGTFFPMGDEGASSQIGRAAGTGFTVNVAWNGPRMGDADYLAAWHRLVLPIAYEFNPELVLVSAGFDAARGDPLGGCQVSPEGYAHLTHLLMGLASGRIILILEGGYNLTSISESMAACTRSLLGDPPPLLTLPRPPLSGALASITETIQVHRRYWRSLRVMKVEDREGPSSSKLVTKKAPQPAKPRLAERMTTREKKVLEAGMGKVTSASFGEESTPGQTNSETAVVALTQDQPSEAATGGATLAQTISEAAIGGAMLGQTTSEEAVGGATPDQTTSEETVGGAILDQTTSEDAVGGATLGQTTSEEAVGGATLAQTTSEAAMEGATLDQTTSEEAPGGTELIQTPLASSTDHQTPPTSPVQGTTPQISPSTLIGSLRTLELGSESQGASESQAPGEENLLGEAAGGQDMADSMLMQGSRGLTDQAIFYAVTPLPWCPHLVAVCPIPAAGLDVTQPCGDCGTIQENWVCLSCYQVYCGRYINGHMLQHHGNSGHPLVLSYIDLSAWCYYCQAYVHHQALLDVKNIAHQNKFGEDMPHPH

[7] = target: T2, Histone deacetylase 7 (Homo sapiens) (UniProt Q8WUI4); assay: Inhibition of HDAC7
T2 sequence (whole entry): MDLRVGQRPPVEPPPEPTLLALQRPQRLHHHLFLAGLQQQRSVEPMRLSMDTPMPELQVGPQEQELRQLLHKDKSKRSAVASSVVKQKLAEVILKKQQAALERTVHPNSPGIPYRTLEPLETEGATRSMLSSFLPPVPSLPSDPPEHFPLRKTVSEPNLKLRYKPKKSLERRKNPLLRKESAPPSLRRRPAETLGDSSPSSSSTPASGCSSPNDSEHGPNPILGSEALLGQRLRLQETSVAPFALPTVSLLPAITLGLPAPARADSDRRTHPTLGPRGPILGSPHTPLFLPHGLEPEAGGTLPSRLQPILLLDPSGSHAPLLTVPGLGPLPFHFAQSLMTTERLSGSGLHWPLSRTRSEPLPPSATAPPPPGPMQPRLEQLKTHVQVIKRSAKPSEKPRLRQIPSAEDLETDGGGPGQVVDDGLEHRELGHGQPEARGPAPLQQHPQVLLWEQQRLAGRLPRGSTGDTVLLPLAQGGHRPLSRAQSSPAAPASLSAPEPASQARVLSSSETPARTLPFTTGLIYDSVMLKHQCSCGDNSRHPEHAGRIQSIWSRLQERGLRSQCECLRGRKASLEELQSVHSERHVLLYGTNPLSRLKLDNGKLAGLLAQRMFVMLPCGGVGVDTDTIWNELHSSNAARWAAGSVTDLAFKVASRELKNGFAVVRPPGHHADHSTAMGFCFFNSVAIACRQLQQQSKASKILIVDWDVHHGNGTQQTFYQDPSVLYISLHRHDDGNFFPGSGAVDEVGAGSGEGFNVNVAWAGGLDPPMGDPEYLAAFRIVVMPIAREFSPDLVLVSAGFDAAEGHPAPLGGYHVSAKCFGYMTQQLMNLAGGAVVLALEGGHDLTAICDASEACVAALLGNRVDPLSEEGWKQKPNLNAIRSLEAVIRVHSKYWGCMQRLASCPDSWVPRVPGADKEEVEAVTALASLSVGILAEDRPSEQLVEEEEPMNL

[8] = target: T3, Histone deacetylase 8 (Homo sapiens) (UniProt Q9BY41); assay: Inhibition of HDAC8
T3 sequence (whole entry): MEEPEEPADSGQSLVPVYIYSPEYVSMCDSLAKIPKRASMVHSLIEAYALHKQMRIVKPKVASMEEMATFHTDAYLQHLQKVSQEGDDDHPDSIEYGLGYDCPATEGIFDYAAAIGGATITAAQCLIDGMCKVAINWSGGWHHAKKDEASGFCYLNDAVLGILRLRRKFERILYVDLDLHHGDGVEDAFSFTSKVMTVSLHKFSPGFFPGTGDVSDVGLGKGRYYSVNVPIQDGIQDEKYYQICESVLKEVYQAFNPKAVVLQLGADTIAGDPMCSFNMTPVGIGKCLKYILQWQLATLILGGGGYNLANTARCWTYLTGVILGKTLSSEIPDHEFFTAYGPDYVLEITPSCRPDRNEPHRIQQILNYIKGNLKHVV

[9] = target: T4, Histone deacetylase 11 (Homo sapiens) (UniProt Q96DB2); assay: Inhibition of HDAC11
T4 sequence (whole entry): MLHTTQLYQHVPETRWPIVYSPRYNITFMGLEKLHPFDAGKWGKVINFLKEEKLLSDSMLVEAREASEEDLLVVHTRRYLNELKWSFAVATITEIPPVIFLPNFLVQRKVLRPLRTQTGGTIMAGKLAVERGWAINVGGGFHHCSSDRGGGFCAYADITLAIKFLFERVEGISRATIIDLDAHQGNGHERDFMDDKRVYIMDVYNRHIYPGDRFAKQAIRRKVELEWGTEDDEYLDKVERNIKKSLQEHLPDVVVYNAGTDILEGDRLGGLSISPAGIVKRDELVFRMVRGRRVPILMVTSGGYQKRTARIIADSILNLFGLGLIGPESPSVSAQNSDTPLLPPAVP

[10] = Selectivity for HDAC1 over HDAC2
[11] = Selectivity for HDAC1 over HDAC3
[12] = Selectivity for HDAC1 over HDAC4
[13] = Selectivity for HDAC1 over HDAC5
[14] = Selectivity for HDAC1 over HDAC6
[15] = Selectivity for HDAC1 over HDAC7
[16] = Selectivity for HDAC1 over HDAC8
[17] = Selectivity for HDAC1 over HDAC11
[18] = Clearance in rat at 2 mg/kg, iv and 4 mg/kg, po; format: ADME, organism-based; conditions: in vivo
[19] = Volume of distribution at steady state in rat at 2 mg/kg, iv and 4 mg/kg, po; format: ADME, organism-based; conditions: in vivo, read-out: Vdss
[20] = Half life in rat at 2 mg/kg, iv and 4 mg/kg, po; format: ADME, organism-based; conditions: in vivo
[21] = Bioavailability in rat at 4 mg/kg, po; format: ADME, organism-based; conditions: in vivo
[22] = Clearance in dog at 0.5 mg/kg, iv and 1 mg/kg, po; format: ADME, organism-based, Canis lupus familiaris; conditions: in vivo
[23] = Volume of distribution at steady state in dog at 0.5 mg/kg, iv and 1 mg/kg, po; format: ADME, organism-based, Canis lupus familiaris; conditions: in vivo, read-out: Vdss
[24] = Half life in dog at 0.5 mg/kg, iv and 1 mg/kg, po; format: ADME, organism-based, Canis lupus familiaris; conditions: in vivo
[25] = Bioavailability in dog at 1 mg/kg, po; format: ADME, organism-based, Canis lupus familiaris; conditions: in vivo
[26] = Clearance in rhesus monkey at 0.5 mg/kg, iv and 1 mg/kg, po; format: ADME, organism-based, Macaca mulatta; conditions: in vivo
[27] = Volume of distribution at steady state in rhesus monkey at 0.5 mg/kg, iv and 1 mg/kg, po; format: ADME, organism-based, Macaca mulatta; conditions: in vivo, read-out: Vdss
[28] = Half life in rhesus monkey at 0.5 mg/kg, iv and 1 mg/kg, po; format: ADME, organism-based, Macaca mulatta; conditions: in vivo
[29] = Bioavailability in rhesus monkey at 1 mg/kg, po; format: ADME, organism-based, Macaca mulatta; conditions: in vivo
[30] = Drug level in HCT116 cells xenografted mouse plasma at 65 mg/kg, ip qd after 2 hrs on day 21; format: ADME, organism-based, HCT-116; design: dose 65 mg/kg, route intraperitoneal
How it was run: (§1)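 Mice bearing HCT116 xenografts were dosed ip in a 21-day study at 50, 65 and 80 mg/kg alongside vehicle. Plasma drug levels were measured 2, 4 and 24 h post-dose.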

[31] = Drug level in HCT116 cells xenografted mouse plasma at 65 mg/kg, ip qd after 4 hrs on day 21; format: ADME, organism-based, HCT-116; design: dose 65 mg/kg, route intraperitoneal; how it was run: as §1
[32] = Drug level in HCT116 cells xenografted mouse plasma at 65 mg/kg, ip qd after 24 hrs on day 21; format: ADME, organism-based, HCT-116; design: dose 65 mg/kg, route intraperitoneal; how it was run: as §1
[33] = Drug level in HCT116 cells xenografted mouse plasma at ip qd after 2 hrs on day 21
[34] = Drug level in HCT116 cells xenografted mouse plasma at ip qd after 4 hrs on day 21
[35] = Drug level in HCT116 cells xenografted mouse plasma at ip qd after 24 hrs on day 21
[36] = target: Voltage-gated inwardly rectifying potassium channel KCNH2 (Homo sapiens, UniProt Q12809); assay: Inhibition of human ERG
Voltage-gated inwardly rectifying potassium channel KCNH2, sequence (Q12809 whole entry): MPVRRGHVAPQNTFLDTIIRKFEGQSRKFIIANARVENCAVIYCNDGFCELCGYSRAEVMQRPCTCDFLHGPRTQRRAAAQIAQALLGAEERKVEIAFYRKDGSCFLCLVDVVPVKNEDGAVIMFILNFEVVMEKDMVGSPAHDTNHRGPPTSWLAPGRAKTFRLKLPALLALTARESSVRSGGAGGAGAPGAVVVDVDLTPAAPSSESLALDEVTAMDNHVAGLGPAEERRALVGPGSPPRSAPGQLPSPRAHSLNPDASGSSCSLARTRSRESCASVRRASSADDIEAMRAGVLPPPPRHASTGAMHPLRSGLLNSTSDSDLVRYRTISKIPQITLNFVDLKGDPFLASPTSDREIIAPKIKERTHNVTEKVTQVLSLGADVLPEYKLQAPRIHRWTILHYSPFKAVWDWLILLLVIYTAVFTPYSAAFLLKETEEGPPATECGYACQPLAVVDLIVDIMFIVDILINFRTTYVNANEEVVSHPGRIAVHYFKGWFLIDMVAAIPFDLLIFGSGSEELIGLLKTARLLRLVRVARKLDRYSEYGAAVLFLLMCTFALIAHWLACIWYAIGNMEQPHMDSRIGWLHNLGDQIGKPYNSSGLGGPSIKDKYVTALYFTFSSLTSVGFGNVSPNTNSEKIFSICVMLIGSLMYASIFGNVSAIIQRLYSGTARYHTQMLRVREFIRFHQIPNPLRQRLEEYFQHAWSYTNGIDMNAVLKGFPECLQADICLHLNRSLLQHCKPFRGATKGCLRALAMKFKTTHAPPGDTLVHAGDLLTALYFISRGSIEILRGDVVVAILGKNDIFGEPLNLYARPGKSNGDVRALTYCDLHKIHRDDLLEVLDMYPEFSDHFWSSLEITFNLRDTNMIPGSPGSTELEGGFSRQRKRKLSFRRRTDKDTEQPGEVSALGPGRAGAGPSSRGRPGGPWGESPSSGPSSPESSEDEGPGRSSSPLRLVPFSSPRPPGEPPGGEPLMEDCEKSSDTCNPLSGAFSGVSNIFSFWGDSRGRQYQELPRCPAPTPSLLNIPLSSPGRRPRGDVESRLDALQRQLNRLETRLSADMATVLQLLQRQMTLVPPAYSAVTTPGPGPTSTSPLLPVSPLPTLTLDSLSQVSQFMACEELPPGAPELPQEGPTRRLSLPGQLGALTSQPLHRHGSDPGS

CNC(=O)[C@@H](N)c1ccc(C(=O)Nc2cc(-c3cccs3)ccc2N)cc1
Activity (HCT-116): 480 nM

CNC(=O)[C@H](N)c1ccc(C(=O)Nc2cc(-c3cccs3)ccc2N)cc1
Activity (HCT-116): 420 nM

NC(=O)[C@H](N)Cc1ccc(C(=O)Nc2cc(-c3cccs3)ccc2N)cc1
Activity (HCT-116): 390 nM

NC(=O)C(N)c1ccc(C(=O)Nc2cc(-c3cccs3)ccc2N)cc1 (stereo unspecified)
logD [1]: 1.49 | Activity (HCT-116): 350 nM | solubility [2]: 185 µM (≈ 67.8 µg/mL)

Nc1ccc(-c2cccs2)cc1NC(=O)c1ccc(C(N)C(=O)O)cc1 (stereo unspecified)
Activity (HCT-116): >20000 nM

Nc1ccc(-c2ccccc2)cc1NC(=O)c1ccccc1
Activity (HCT-116): 1700 nM

NC(=O)[C@@H](N)c1ccc(C(=O)Nc2cc(-c3cccs3)ccc2N)cc1
Activity (HCT-116): 510 nM

NC(=O)[C@H](N)c1ccc(C(=O)Nc2cc(-c3cccs3)ccc2N)cc1
Activity (HCT-116): 350 nM

CNC(=O)NC(C(=O)NC)c1ccc(C(=O)Nc2cc(-c3cccs3)ccc2N)cc1 (stereo unspecified)
Activity (HCT-116): 960 nM

CNC(=O)C(NC(C)=O)c1ccc(C(=O)Nc2cc(-c3cccs3)ccc2N)cc1 (stereo unspecified)
Activity (HCT-116): 620 nM

NC(=O)[C@@H](N)Cc1ccc(C(=O)Nc2cc(-c3cccs3)ccc2N)cc1
Activity (HCT-116): 260 nM

CNC(=O)C(N)c1ccc(C(=O)Nc2cc(-c3cccs3)ccc2N)cc1 (stereo unspecified)
logD [1]: 1.57 | Activity (HCT-116): 450 nM | Activity [3]: 3.4 µM | Activity [4]: > 50 µM | Activity [5]: > 50 µM | Activity [6]: > 50 µM | Activity [7]: > 50 µM | Activity [8]: 35 µM | Activity [9]: 3.6 µM | Selectivity ratio [10]: 13 | Selectivity ratio [11]: 340 | Selectivity ratio [12]: > 5000 | Selectivity ratio [13]: > 5000 | Selectivity ratio [14]: > 5000 | Selectivity ratio [15]: > 5000 | Selectivity ratio [16]: 3500 | Selectivity ratio [17]: 360 | clearance [18]: 38 mL/min/kg | Vd [19]: 7.6 L/kg | half-life [20]: 5.9 h | bioavailability [21]: 27% | clearance [22]: 11 mL/min/kg | Vd [23]: 3.2 L/kg | half-life [24]: 5.4 h | bioavailability [25]: 17% | clearance [26]: 16 mL/min/kg | Vd [27]: 1.6 L/kg | half-life [28]: 1.6 h | bioavailability [29]: 5% | concentration at 2 h [30]: 28.6 µM | concentration at 4 h [31]: 10 µM | concentration at 24 h [32]: 0.02 µM | solubility [2]: 185 µM (≈ 70.4 µg/mL) | concentration at 2 h [33]: 17.9 µM | concentration at 4 h [34]: 4.1 µM | concentration at 24 h [35]: 0.01 µM

Nc1ccc(-c2cccs2)cc1NC(=O)c1ccccc1
logD [1]: 2.7 | Activity (HCT-116): 720 nM

CNC(=O)C(NS(C)(=O)=O)c1ccc(C(=O)Nc2cc(-c3cccs3)ccc2N)cc1 (stereo unspecified)
Activity (HCT-116): 780 nM

CNC(=O)C(NC(=O)OC)c1ccc(C(=O)Nc2cc(-c3cccs3)ccc2N)cc1 (stereo unspecified)
Activity (HCT-116): 410 nM

CN(C)C(=O)C(N)c1ccc(C(=O)Nc2cc(-c3cccs3)ccc2N)cc1 (stereo unspecified)
Activity (HCT-116): 420 nM

CCOC(=O)C(N)c1ccc(C(=O)Nc2cc(-c3cccs3)ccc2N)cc1 (stereo unspecified)
Activity (HCT-116): 1100 nM | pIC50 [36]: 5.24
